Here are results for two compounds from ChEMBL document CHEMBL1926562, “Design, synthesis and biological activity of sphingosine kinase 2 selective inhibitors” (Bioorg Med Chem, 2012).

Calls of active or inactive are those of the source. The rule behind the calls is not given here.

The target of assay [1] is T1, Sphingosine kinase 2 (Homo sapiens) (UniProt Q9NRA0).
T1 sequence (whole entry): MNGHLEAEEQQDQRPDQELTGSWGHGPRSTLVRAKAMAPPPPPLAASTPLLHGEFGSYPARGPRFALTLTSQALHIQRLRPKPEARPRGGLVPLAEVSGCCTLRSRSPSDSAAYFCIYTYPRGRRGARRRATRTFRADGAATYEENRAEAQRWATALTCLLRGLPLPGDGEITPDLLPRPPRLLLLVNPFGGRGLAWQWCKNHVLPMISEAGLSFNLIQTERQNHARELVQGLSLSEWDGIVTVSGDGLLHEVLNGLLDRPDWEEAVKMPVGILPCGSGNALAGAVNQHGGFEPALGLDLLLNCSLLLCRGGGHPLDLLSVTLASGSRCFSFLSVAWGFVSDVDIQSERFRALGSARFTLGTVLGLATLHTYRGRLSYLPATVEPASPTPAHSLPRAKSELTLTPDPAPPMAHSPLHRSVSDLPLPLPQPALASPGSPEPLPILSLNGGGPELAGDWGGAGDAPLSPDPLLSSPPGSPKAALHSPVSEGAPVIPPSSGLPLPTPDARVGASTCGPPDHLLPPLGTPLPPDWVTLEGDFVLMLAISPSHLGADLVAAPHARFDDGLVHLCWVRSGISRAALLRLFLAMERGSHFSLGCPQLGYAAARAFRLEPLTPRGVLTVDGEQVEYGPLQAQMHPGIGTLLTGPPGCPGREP
As to the kind of experiment: Inhibition of SphK2 in human U937 cells using FTY720 as substrate assessed as decrease in phosphorylated FTY720 at 10 uM after 2 hrs by LC/MS analysis. In kind it is cell-based. As to conditions: U-937. In outline:
(§1)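 Cultured U937 cells were given FTY720 plus 10 μM inhibitor for 2 h, then pelleted by centrifugation. FTY720 and FTY720-P in the cell pellet were measured by LC/MS (C18 reverse phase, water/methanol/formic acid gradient) and reported as moles per million cells. Values are means ± SD of three independent experiments, with significance by unpaired two-tailed t-test.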

Assay [2] addresses T2, Sphingosine kinase 1 (Homo sapiens, UniProt Q9NYA1). The assay can be described thus: Inhibition of human SphK1 expressed in baculovirus infected Sf9 insect cells using sphingosine and [gamma-(32)P]-ATP by scintillation proximity assay. In outline:
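Ki calculated as Ki = [I]/(K′m/Km – 1), using a sphingosine Km of 10 μM for SphK1 and 5 μM for SphK2. Enzyme came from infected Sf9 cell extract (10,000×g supernatant, 2-3 μg protein).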
(In general: Scintillation proximity formats need no separation of bound from free tracer.)

Assay [3] is described as follows: Selectivity ratio of Ki/Km for human SphK1 to Ki/Km for mouse SphK2. In outline: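 Selectivity calculated as (Ki/Km)SphK1 divided by (Ki/Km)SphK2, with sphingosine Km taken as 10 μM for SphK1 and 5 μM for SphK2.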
Assay [4] has as its target T3, Sphingosine kinase 2 (Mus musculus) (UniProt Q9JIA7).
T3 sequence (whole entry): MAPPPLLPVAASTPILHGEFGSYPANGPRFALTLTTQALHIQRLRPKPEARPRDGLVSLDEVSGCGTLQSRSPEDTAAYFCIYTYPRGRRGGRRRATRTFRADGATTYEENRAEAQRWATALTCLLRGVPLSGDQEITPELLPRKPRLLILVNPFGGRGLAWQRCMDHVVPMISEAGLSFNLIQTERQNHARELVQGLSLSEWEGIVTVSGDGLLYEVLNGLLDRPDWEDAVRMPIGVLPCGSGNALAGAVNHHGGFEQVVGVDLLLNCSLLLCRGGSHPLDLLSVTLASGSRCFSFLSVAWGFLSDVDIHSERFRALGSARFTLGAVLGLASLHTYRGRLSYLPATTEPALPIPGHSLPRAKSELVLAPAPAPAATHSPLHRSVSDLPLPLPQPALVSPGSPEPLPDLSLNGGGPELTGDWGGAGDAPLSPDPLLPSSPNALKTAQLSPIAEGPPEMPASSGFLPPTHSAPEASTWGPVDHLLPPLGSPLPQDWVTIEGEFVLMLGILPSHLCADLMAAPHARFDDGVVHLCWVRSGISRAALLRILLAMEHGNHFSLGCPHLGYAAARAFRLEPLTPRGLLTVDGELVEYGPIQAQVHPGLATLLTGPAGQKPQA
The assay can be described thus: Inhibition of mouse SphK2 expressed in baculovirus infected Sf9 insect cells assessed as remaining activity using sphingosine and [gamma-(32)P]-ATP at 100 uM by scintillation proximity counting. In outline: (§2)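 Enzyme source: supernatant (10,000×g) of homogenized Sf9 cells infected with recombinant virus for 72 h, 2-3 μg protein per reaction. Sphingosine substrate at 10 μM for SphK1 and 5 μM for SphK2. Initial screen used inhibitor at 100 μM, with some compounds at 10 μM. Read-out is percent of remaining kinase activity, averaged over three experiments.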

Assay [5] has as its target T1, Sphingosine kinase 2 (Homo sapiens). As to the kind of experiment: Inhibition of SphK2 in human U937 cells using FTY720 as substrate assessed as accumulation of FTY720 at 10 uM after 2 hrs by LC/MS analysis. The format is cell-based. The settings on record: U-937. The method in brief:
as §1

For assay [6] the target is unchanged. As to the kind of experiment: Inhibition of SphK2 in human U937 cells assessed as decrease in ERK phosphorylation after 16 hrs by Western blot analysis. The settings on record: U-937. The format is cell-based. The method in brief:
(§3)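 U937 cells were incubated with a range of inhibitor concentrations for 16 h, then washed with PBS and Dounce-lysed. Equal protein amounts were run on 10% SDS–PAGE and blotted to nitrocellulose. Blots were blocked in 5% milk/TBS-Tween, probed with antibodies to ERK, p-ERK, Akt, p-Akt and β-actin (1:1000, 1 h), then HRP anti-IgG (1:2000). PD098059 (10 μM) served as ERK-phosphorylation control.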
Background: A western blot detects proteins with antibodies after separation by electrophoresis.

The target is the same in assay [7]. As to the kind of experiment: Inhibition of SphK2 in human U937 cells assessed as decrease in Akt phosphorylation after 16 hrs by Western blot analysis. In kind it is cell-based. The settings on record: U-937. The method in brief: as §3
Assay [8] concerns the target T4, Sphingosine kinase 2 (Mus musculus, UniProt Q9JIA7).
T4 sequence (Q9JIA7 whole entry): T3 sequence (whole entry)
The assay can be described thus: Inhibition of mouse SphK2 expressed in baculovirus infected Sf9 insect cells using sphingosine and [gamma-(32)P]-ATP by scintillation proximity assay.

Assay [9] concerns the target T2, Sphingosine kinase 1. The assay can be described thus: Inhibition of human SphK1 expressed in baculovirus infected Sf9 insect cells assessed as remaining activity using sphingosine and [gamma-(32)P]-ATP as substrate at 100 uM by scintillation proximity counting. The method in brief:
as §2

In assay [10] the target is T1, Sphingosine kinase 2 (Homo sapiens). As to the kind of experiment: Inhibition of SphK2 in human U937 cells assessed as change in S1P level by LC/MS analysis. In kind it is cell-based. As to conditions: U-937. In outline: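 U937 cells were treated with inhibitor, and S1P levels were measured by LC/MS.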

T2 sequence (Q9NYA1 whole entry): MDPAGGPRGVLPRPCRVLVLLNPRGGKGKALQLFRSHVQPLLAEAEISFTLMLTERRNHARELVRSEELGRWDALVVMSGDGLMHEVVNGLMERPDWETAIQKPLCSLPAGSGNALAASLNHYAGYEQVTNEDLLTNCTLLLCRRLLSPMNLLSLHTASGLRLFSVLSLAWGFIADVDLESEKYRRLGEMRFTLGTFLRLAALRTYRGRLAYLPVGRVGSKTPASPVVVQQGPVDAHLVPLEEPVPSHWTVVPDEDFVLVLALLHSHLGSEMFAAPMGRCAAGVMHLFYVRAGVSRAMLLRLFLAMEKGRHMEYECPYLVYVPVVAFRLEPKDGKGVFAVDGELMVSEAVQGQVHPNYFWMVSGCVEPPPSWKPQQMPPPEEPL

`CCCCCCCCc1ccc([C@H]2CC[C@H]([N+](C)(C)CCC)CC2)cc1`: the inhibition result in assay [1] and in assay [5] was “Active” each time. Moreover, the Ki (commonly the equilibrium dissociation constant of an inhibitor or competing ligand from its target) in assay [2] worked out at 47 µM; in assay [8] it was 8 µM. The Selectivity ratio in [3] came to 2.94. The Activity in assay [4] was determined as 7.2%; in [9] it was 5.3%. In addition, the inhibition entry in assay [6] and in assay [7] was “Dose-dependent effect” in each case. Moreover, in assay [10], the inhibition result is “inactive”.
For the compound `CCCCCCCCc1ccc([C@H]2CC[C@H]([N+](C)(C)C)CC2)cc1`, the inhibition result in [1] and in [5] was “Active” throughout. The figures for the Ki in [2] and in assay [8] were 60 µM and 8 µM, respectively. For the same compound, the Selectivity ratio in assay [3] was found to be 3.75. Moreover, the Activity in [4] was 4%; in assay [9] it was 10.2%. Moreover, the inhibition entry in assay [6] and in assay [7] was “Dose-dependent effect” in each case. Moreover, in assay [10], the inhibition entry was “inactive”.
